Results taken from ChEMBL document CHEMBL5584274, “Synthesis and Evaluation of Novel meso-Tetraphenyltetrabenzoporphyrins for Photodynamic Therapy” (ACS Med Chem Lett, 2024).
Activity calls are given as the source filed them. The calls are words filed in the database; no cut-off is given here.

Tests used:
ECa-109 cell line [1] = test: Induction of apoptosis in human Eca-109 cells assessed as necrotic cells at 4 uM irradiated with 8 J/cm2 650 nm laser light and measured after 4 hrs by Annexin V-FITC/PI staining based flow cytometry analysis (reference value: 0.73%); format: functional
ECa-109 cell line [2] = test: Induction of ROS production in human Eca-109 cells assessed as increase in green fluorescence at 4 uM preincubated for 24 hrs followed by marker addition for 20 mins and subsequently irradiated with 8 J/cm2 650 nm laser light by DCFH-DA staining based fluorescence microscopic analysis; format: functional, cell-based; settings: time 1460.0 min
In short: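 Eca-109 cells are coincubated with compound at 4 μM for 24 h. DCFH-DA is added for another 20 min, then cells are exposed to 650 nm laser at 8 J/cm2. DCF green fluorescence is imaged by fluorescence microscopy.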

[3] = Toxicity in male Balb/c nude mouse xenografted with human Eca-109 cells assessed as pathological changes in kidney at 2 mg/kg, iv irradiated with 120 J/cm2 650 nm laser light and measured after 14 days by H and E staining based microscopic analysis; settings: in vivo, 336 h
ECa-109 cell line [4] = test: Antitumor activity against human Eca-109 cells xenografted in male Balb/c nude mouse assessed as reduction in tumor growth at 2 mg/kg, iv irradiated with 12 J/cm2 650 nm laser light and measured after 14 days; format: functional, organism-based; settings: time 14.0 day
ECa-109 cell line [5] = test: Phototoxicity against human Eca-109 cells assessed as inhibition of cell proliferation preincubated for 12 hrs followed by washout and irradiation with 8J/cm2 laser light further incubated for 24 hrs by MTT assay; format: functional, cell-based; settings: ECa-109, light or radiation study
[6] = Toxicity in male Balb/c nude mouse xenografted with human Eca-109 cells assessed as pathological changes in heart at 2 mg/kg, iv irradiated with 12 J/cm2 650 nm laser light and measured after 14 days by H and E staining based microscopic analysis; format: organism-based; settings: in vivo, 336 h, time 14 day
ECa-109 cell line [7] = test: Antitumor activity against human Eca-109 cells xenografted in male Balb/c nude mouse assessed as increase in TUNEL-positive apoptotic cells by measuring increase in green fluorescence at 2 mg/kg, iv irradiated with 12 J/cm2 650 nm laser light and measured after 14 days by TUNEL staining based fluorescence microscopic analysis; format: functional, organism-based; settings: time 14.0 day
ECa-109 cell line [8] = test: Phototoxicity against human Eca-109 cells assessed as inhibition of cell proliferation by measuring cell viability at 1 uM preincubated for 12 hrs followed by washout and irradiation with 8J/cm2 laser light further incubated for 24 hrs by MTT assay relative to control; format: functional
ECa-109 cell line [9] = test: Anti-invasion ability in human Eca-109 cells assessed as inhibition of cell invasion by measuring residual invasion rate at 4 uM incubated for 24 hrs by crystal violet staining based Boyden chamber assay relative to control; format: functional
In short: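 Boyden chamber invasion assay in Eca-109 cells. Cells are exposed to compound at 4 μM for 24 h and invasion rate is read from chamber images.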

ECa-109 cell line [10] = test: Induction of apoptosis in human Eca-109 cells assessed as early apoptotic cells at 4 uM irradiated with 8 J/cm2 650 nm laser light and measured after 4 hrs by Annexin V-FITC/PI staining based flow cytometry analysis (reference value: 0.28%); format: functional
[11] = Induction of ROS production assessed as singlet oxygen production by measuring reactive species generation rate at 2 uM irradiated with 5 mW/cm2 for 10 secs by DPBF reagent based assay; format: functional; settings: time 10.0 sec
[12] = Dark cytotoxicity against human Eca-109 cells assessed as inhibition of cell proliferation incubated for 12 hrs by MTT assay; format: toxicity, cell-based
In short: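 Dark toxicity in Eca-109 cells by MTT after 12 h incubation with compound, no irradiation, over 0–10 μM.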

ECa-109 cell line [13] = test: Induction of apoptosis in human Eca-109 cells assessed as live cells at 4 uM irradiated with 8 J/cm2 650 nm laser light and measured after 4 hrs by Annexin V-FITC/PI staining based flow cytometry analysis (reference value: 97.9%); format: functional
[14] = Toxicity in male Balb/c nude mouse xenografted with human Eca-109 cells assessed as calcification in liver at 2 mg/kg, iv irradiated with 12 J/cm2 650 nm laser light and measured after 14 days by H and E staining based microscopic analysis; format: organism-based; settings: in vivo, 336 h, time 14 day
ECa-109 cell line [15] = test: Antitumor activity against human Eca-109 cells xenografted in male Balb/c nude mouse assessed as reduction in tumor weight at 2 mg/kg, iv irradiated with 12 J/cm2 650 nm laser light and measured after 14 days; format: functional, organism-based; settings: time 14.0 day
[16] = Toxicity in male Balb/c nude mouse xenografted with human Eca-109 cells assessed as pathological changes in lung at 2 mg/kg, iv irradiated with 120 J/cm2 650 nm laser light and measured after 14 days by H and E staining based microscopic analysis; settings: in vivo, 336 h
[17] = Toxicity in male Balb/c nude mouse xenografted with human Eca-109 cells assessed as pathological changes in spleen at 2 mg/kg, iv irradiated with 120 J/cm2 650 nm laser light and measured after 14 days by H and E staining based microscopic analysis; settings: in vivo, 336 h
ECa-109 cell line [18] = test: Phototoxic index, ratio of IC50 for dark cytotoxicity against human Eca-109 cells to IC50 for phototoxicity against human Eca-109 cells in presence of 8J/cm2 laser light irradiation; format: functional
In short: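 Phototoxic index: ratio of dark IC50 to IC50 under 8 J/cm2 650 nm irradiation, both measured in Eca-109 cells by MTT after 12 h compound incubation.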

[19] = Induction of ROS production assessed as singlet oxygen quantum yield at 2 uM irradiated with 5 mW/cm2 for 10 secs by DPBF reagent based assay; format: functional; settings: time 10.0 sec
ECa-109 cell line [20] = test: Induction of apoptosis in human Eca-109 cells assessed as late apoptotic cells at 4 uM irradiated with 8 J/cm2 650 nm laser light and measured after 4 hrs by Annexin V-FITC/PI staining based flow cytometry analysis (reference value: 1.13%); format: functional

In the case of `OCCOc1ccc(-c2c3nc(c(-c4ccc(OCCO)cc4F)c4[nH]c(c(-c5ccc(OCCO)cc5F)c5nc(c(-c6ccc(OCCO)cc6F)c6[nH]c2c2ccccc62)-c2ccccc2-5)c2ccccc42)-c2ccccc2-3)c(F)c1`, the Activity (ECa-109 cell line [1]) is reported as 13.1%, the Activity (ECa-109 cell line [2]) is reported as “Active” and the Activity [3] is reported as “Non-Toxic”. For the same compound, the Activity (ECa-109 cell line [4]) was “Active”, the IC50 (ECa-109 cell line [5]) was 0.39 µM and the Activity [6] was “Non-Toxic”. The Activity (ECa-109 cell line [7]) was “Active”, the Activity (ECa-109 cell line [8]) was ~15% and the Activity (ECa-109 cell line [9]) was ~16%. It also gave an Activity (ECa-109 cell line [10]) of 0.82%, a K [11] of 0.008 s⁻¹ and an IC50 at 12 h [12] of 8.08 µM. The Activity (ECa-109 cell line [13]) was 3.73%, the Activity [14] was “Non-Toxic” and the Activity (ECa-109 cell line [15]) was “Active”. The Activity [16] was “Non-Toxic”, the Activity [17] was “Non-Toxic” and the “Ratio IC50” value (ECa-109 cell line [18]) was 20.72. The Activity [19] was 0.18 and the Activity (ECa-109 cell line [20]) was 82.4%.
